According to ChEMBL document CHEMBL4392823, “Potassium channel blocking 1,2-bis(aryl)ethane-1,2-diamines active as antiarrhythmic agents” (Bioorg Med Chem Lett, 2019):

Columns and labels:
[1] = target: T1, Potassium voltage-gated channel subfamily A member 5 (Homo sapiens, UniProt P22460); experiment: Inhibition of Kv1.5 in human atrial myocytes assessed as blockade of Ikur current; assay type: cell-based
[2] = target: T1, Potassium voltage-gated channel subfamily A member 5; experiment: Inhibition of recombinant human Kv1.5 expressed in CHO cells by IonWork high-throughput electrophysiology assay; assay type: cell-based
Method in brief: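 Kv1.5 current recorded in CHO cells by IonWorks HT automated electrophysiology. IC50 is the average of 2 measurements unless n=1 is noted.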

[3] = Plasma clearance in dog; assay type: ADME, Canis lupus familiaris
[4] = Drug excretion in dog urine; assay type: ADME, Canis lupus familiaris; details: read-out: Drug excretion
[5] = Renal clearance in dog; assay type: ADME, Canis lupus familiaris; details: in vivo
[6] = Cardiotoxicity in dog assessed as blockade of sodium channel by measuring changes in ECG at higher dose; assay type: toxicity, Canis lupus familiaris; details: in vivo
Oryctolagus cuniculus = experiment: Antiarrhythmic activity in iv dosed anesthetized rabbit assessed as free compound plasma exposure which prolongs the right atrial effective refractory period by 20 milliseconds measured after 20 mins by electrophysiological analysis; assay type: functional
Method in brief: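 Anesthetized rabbits received increasing intravenous infusions of test compound. Right atrial effective refractory period was measured 20 min after each dose. Value is the free plasma exposure giving a 20 ms RAERP prolongation.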

Cytochrome P450 2D6 = Cytochrome P450 2D6 (Homo sapiens, UniProt P10635); experiment: Inhibition of CYP2D6 (unknown origin); assay type: ADME
Cytochrome P450 2D6, sequence (P10635 whole entry): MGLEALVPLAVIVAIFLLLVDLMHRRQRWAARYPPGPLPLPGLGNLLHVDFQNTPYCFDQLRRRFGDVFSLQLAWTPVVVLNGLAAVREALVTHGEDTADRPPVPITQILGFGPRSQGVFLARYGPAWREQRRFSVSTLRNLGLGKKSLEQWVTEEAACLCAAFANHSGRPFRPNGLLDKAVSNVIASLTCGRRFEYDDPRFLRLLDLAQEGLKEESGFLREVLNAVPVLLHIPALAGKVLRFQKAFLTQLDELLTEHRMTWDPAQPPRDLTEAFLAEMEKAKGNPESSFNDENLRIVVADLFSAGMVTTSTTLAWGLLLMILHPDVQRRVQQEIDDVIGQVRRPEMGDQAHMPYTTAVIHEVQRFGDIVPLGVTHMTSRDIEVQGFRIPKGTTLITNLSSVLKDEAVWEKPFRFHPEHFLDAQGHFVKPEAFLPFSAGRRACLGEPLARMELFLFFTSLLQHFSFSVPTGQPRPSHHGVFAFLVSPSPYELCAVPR

[7] = target: Potassium voltage-gated channel subfamily E member 1 (Homo sapiens, UniProt P15382); experiment: Inhibition of IKs (unknown origin)
[8] = Lipophilicity, log D of the compound by chromatographic method; assay type: physicochemical
Method in brief: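 Lipophilicity (log D) measured by a chromatographic method.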

[9] = Intrinsic clearance in human liver microsomes; assay type: ADME, Microsome; details: read-out: CLH
[10] = Stability in human liver microsomes assessed as formation of iminium ions; assay type: ADME, Microsome
[11] = target: Voltage-gated inwardly rectifying potassium channel KCNH2 (Homo sapiens, UniProt Q12809); experiment: Inhibition of human ERG
Voltage-gated inwardly rectifying potassium channel KCNH2, sequence (Q12809 whole entry): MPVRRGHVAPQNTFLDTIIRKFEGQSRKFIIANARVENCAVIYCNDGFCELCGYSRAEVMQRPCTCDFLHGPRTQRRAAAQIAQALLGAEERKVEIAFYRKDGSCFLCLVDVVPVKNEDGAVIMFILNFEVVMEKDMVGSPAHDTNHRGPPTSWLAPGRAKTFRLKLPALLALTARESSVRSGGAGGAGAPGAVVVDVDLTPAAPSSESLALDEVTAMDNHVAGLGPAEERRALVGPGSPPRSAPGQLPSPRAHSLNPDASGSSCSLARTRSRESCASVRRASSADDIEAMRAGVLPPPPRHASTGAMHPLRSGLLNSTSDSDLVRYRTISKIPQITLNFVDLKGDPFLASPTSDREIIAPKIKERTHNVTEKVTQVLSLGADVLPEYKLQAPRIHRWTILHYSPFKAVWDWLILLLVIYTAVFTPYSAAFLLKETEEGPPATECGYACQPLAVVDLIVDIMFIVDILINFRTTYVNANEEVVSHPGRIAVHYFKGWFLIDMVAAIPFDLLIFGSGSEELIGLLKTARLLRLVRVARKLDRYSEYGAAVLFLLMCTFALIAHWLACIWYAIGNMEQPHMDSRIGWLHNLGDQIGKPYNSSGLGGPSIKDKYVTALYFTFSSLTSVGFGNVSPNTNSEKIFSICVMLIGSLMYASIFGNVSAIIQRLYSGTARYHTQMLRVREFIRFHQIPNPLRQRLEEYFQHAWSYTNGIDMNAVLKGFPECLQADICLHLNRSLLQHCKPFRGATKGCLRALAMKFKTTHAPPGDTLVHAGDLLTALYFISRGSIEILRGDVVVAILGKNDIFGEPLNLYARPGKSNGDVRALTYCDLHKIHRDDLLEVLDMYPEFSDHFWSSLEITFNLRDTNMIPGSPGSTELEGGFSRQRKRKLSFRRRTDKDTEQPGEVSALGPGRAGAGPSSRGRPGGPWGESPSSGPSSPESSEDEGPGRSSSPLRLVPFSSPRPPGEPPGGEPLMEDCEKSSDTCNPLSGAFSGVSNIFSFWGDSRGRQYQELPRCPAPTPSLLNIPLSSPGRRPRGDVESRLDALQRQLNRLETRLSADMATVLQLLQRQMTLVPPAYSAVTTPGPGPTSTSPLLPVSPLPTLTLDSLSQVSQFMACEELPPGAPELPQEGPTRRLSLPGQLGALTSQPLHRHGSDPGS

Cytochrome P450 3A4 = Cytochrome P450 3A4 (Homo sapiens, UniProt P08684); experiment: Drug metabolism in human hepatocytes assessed as CYP3A4-mediated drug metabolism; assay type: ADME, cell-based
Cytochrome P450 3A4, sequence (P08684 whole entry): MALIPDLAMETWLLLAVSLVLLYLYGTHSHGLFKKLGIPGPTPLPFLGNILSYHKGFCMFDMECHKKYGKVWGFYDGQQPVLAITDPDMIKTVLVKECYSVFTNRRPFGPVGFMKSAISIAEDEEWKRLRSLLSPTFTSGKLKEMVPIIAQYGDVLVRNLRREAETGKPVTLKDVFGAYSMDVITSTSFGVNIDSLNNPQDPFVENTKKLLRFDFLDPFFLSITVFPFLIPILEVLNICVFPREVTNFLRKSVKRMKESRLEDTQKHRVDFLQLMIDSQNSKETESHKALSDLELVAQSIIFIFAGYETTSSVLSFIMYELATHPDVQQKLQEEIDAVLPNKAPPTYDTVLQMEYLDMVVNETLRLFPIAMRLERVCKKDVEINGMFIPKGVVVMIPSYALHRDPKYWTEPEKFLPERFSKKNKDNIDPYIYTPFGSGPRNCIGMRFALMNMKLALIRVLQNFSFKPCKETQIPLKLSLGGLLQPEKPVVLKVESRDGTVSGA

[12] = target: T2, Glutamate [NMDA] receptor (Homo sapiens) (UniProt Q05586+Q12879+Q13224+O15399+O60391+Q14957+Q8TCU5); experiment: Inhibition of NMDA receptor glycine binding site (unknown origin) at 10 uM relative to control; assay type: protein-complex assay
Canis familiaris = species: Canis familiaris; experiment: Antiarrhythmic activity in rapid atrial pacing dog model of atrial fibrillation assessed as unbound plasma concentration required to convert atrial fibrillation to sinus rhythm; assay type: functional, Canis lupus familiaris
Method in brief: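 Rapid atrial pacing dog model of AF (n=12). Read-out was conversion of AF to sinus rhythm, with the unbound plasma concentration at conversion reported as mean ± spread.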

[13] = target: T3, G protein-activated inward rectifier potassium channel 4 (Homo sapiens, UniProt P48544); experiment: Inhibition of Kir3.4 (unknown origin)
T3 sequence (P48544 whole entry): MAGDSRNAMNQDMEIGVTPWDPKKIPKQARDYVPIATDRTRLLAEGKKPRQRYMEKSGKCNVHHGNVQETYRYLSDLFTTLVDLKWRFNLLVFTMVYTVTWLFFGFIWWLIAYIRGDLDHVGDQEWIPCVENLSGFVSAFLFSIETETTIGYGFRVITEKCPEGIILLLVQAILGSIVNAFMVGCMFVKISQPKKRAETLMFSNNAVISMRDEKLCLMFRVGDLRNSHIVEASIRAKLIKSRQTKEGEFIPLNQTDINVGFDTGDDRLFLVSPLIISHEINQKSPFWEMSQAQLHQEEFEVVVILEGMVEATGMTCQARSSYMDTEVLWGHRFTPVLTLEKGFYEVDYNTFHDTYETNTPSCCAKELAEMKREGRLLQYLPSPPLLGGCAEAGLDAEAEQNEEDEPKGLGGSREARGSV

[14] = target: T2, Glutamate [NMDA] receptor (Homo sapiens); experiment: Inhibition of NMDA receptor phencyclidine binding site (unknown origin) at 10 uM relative to control; assay type: protein-complex assay
[15] = Free drug level in rat brain at 2 umol/kg/hr administered for 4 hrs; assay type: ADME, tissue-based; details: in vivo
Method in brief: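 Rats received a continuous intravenous infusion at 2 μmol/kg/h for 4 h. Total brain and plasma concentrations were measured at steady state. Free levels were calculated from measured unbound fractions in brain and plasma, and free brain exposure was expressed relative to free plasma exposure.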

[16] = target: T4, A-type voltage-gated potassium channel KCND3 (Homo sapiens, UniProt Q9UK17); experiment: Inhibition of Kv4.3 (unknown origin)
T4 sequence (Q9UK17 whole entry): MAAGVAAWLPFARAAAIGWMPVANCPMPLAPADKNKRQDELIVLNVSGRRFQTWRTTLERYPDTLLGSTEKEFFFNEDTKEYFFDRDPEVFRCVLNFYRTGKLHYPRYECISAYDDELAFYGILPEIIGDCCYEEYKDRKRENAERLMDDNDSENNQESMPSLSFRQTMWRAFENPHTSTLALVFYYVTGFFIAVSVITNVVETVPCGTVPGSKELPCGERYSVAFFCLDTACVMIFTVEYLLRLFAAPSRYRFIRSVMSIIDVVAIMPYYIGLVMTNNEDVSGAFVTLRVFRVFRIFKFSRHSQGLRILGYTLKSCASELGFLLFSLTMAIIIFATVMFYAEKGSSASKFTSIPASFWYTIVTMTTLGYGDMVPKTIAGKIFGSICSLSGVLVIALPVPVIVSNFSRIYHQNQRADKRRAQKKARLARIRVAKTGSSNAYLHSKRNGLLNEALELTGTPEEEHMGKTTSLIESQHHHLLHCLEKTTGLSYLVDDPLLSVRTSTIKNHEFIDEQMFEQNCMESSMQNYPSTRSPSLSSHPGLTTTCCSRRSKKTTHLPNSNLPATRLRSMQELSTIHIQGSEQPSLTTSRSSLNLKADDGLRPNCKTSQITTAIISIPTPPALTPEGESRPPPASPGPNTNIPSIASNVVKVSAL

[17] = target: Voltage-dependent L-type calcium channel subunit alpha-1C (Homo sapiens, UniProt Q13936); experiment: Inhibition of CaV1.2 (unknown origin)
[18] = target: T5, G protein-activated inward rectifier potassium channel 1 (Homo sapiens, UniProt P48549); experiment: Inhibition of Kir3.1 (unknown origin)
T5 sequence (P48549 whole entry): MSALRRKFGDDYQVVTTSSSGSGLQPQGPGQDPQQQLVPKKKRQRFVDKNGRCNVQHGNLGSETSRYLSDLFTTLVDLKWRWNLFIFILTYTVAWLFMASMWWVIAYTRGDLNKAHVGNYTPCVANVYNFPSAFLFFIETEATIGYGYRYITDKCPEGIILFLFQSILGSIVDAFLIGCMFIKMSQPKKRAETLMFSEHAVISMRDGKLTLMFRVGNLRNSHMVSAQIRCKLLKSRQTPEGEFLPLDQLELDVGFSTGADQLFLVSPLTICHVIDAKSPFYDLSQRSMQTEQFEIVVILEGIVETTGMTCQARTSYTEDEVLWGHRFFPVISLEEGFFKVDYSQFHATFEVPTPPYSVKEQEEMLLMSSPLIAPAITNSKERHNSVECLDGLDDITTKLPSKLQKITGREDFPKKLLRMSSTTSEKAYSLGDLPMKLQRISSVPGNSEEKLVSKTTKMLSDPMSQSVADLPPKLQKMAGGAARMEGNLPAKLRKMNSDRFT

[19] = target: Sodium channel protein type 5 subunit alpha (Homo sapiens, UniProt Q14524); experiment: Inhibition of Nav1.5 (unknown origin)
Sodium channel protein type 5 subunit alpha, sequence (Q14524 whole entry): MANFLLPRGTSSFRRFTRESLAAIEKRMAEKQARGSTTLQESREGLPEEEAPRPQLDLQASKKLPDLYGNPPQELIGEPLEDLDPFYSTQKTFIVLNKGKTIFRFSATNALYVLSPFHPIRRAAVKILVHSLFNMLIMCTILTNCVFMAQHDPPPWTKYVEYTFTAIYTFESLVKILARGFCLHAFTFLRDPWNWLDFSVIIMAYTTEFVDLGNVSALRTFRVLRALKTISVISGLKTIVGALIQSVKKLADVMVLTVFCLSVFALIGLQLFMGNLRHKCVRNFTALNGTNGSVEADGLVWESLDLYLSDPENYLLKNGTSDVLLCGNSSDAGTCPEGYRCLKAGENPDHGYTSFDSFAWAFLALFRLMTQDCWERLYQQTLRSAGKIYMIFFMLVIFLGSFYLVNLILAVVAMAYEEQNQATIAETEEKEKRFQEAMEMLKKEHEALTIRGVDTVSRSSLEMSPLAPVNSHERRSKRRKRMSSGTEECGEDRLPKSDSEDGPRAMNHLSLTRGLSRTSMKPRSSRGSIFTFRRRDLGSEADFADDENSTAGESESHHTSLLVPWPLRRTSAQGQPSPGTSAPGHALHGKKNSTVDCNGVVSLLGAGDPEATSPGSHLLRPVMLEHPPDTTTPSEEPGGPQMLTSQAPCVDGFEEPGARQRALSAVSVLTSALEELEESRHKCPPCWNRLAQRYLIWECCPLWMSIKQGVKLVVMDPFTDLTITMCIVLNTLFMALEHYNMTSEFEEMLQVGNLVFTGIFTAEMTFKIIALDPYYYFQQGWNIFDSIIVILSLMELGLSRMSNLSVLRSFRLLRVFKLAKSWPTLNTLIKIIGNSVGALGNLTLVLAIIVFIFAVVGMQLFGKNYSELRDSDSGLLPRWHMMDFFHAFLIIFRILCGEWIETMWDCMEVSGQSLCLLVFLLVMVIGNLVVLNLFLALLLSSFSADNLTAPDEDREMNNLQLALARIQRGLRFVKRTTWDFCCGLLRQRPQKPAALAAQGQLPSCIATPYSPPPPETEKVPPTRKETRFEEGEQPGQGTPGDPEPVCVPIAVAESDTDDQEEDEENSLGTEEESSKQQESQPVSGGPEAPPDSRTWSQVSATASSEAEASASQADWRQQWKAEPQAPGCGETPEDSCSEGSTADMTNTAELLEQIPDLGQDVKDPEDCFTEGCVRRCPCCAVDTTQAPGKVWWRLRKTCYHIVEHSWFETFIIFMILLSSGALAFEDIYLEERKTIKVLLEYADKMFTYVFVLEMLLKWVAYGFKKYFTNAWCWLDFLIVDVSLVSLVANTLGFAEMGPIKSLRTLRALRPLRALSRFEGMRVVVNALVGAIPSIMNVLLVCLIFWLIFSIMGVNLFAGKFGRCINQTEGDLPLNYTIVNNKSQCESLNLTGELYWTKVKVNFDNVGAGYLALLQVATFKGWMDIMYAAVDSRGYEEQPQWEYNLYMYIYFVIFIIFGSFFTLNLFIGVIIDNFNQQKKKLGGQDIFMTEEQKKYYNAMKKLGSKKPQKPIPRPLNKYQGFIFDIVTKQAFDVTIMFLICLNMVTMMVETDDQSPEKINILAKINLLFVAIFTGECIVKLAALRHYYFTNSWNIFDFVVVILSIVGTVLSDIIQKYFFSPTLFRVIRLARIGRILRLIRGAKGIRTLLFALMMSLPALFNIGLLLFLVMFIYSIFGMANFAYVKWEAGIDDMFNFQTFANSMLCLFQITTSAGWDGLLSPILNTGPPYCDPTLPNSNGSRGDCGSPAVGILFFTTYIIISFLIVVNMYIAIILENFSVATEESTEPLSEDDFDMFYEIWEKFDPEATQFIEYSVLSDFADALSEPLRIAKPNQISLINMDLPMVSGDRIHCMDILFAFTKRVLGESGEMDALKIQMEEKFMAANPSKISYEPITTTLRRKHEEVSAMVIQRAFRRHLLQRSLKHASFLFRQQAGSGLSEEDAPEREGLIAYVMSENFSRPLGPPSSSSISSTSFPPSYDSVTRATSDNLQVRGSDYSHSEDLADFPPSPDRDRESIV

hERG (KCNH2) = hERG (KCNH2) (Homo sapiens, UniProt Q12809); experiment: Inhibition of human ERG at 33 uM relative to control
[20] = Dissociation constant, pKa of the compound; assay type: physicochemical

T1 sequence (P22460 whole entry): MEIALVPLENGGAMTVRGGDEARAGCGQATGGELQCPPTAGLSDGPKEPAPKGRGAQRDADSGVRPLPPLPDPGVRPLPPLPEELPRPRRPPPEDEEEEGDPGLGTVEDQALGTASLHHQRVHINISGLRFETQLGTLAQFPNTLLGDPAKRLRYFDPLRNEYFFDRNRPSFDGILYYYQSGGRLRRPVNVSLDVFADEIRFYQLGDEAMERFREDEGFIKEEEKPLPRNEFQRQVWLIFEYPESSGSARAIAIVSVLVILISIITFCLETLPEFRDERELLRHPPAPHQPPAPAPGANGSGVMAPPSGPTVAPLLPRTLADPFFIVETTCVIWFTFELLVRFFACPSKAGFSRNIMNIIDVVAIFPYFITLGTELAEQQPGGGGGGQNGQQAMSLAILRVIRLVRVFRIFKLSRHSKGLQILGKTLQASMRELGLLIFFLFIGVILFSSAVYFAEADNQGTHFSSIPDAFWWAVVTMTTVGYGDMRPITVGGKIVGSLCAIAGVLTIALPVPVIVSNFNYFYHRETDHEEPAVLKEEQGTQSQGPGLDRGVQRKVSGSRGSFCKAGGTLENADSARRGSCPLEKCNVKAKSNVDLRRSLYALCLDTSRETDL

| IC50 [2] | clearance [3] | dose excreted [4] | CL renal [5] | IC50 [7] | chromatographic logD [8] | microsomal CLint [9] | Drug metabolism (Cytochrome P450 3A4) | Structure (SMILES) | other results |
| --- | --- | --- | --- | --- | --- | --- | --- | --- | --- |
| 4.8 µM | 44 mL/min/kg | 4.4% | 2.1 mL/min/kg |  |  |  |  | CCCN(CC)[C@H](c1ccccn1)[C@@H](c1cccc(C#N)c1)N(CCOC)C[C@H](C)CO | IC50 [1]: 0.39 µM |
| 3.4 µM | 3 mL/min/kg | 12% | 0.3 mL/min/kg |  |  |  |  | CCCN(C[C@H](C)O)[C@H](c1ccccn1)[C@@H](c1ccccn1)N1C2CCCC1CC2 | Activity [6]: Toxic; Cp(f) (Oryctolagus cuniculus): 0.057 µM |
| 3.2 µM | 16 mL/min/kg | 6.9% | 0.7 mL/min/kg | 60 µM | 3.3 | 23 µL/min/mg | Metabolite_Detected | CCCN(CC)[C@H](c1ccccn1)[C@@H](c1ccccn1)N(CC)CCC | IC50 (Cytochrome P450 2D6): 5.4 µM; Stability [10]: Stable; IC50 [11]: > 33 µM |
| 1.7 µM | 6.1 mL/min/kg | 5.1% | 0.19 mL/min/kg | > 33 µM |  |  |  | CCCN(CCC)[C@H](c1ccccn1)[C@@H](c1ccccn1)N(CCC)C[C@H](O)CO | inhibition [12]: 13%; Cp(f) (Canis familiaris): 0.48 µM; IC50 [13]: 4.1 µM; IC50 [1]: 0.06 µM; inhibition [14]: 14%; Drug uptake(free) [15]: 4%; IC50 [16]: 11 µM; IC50 [17]: > 33 µM; IC50 [11]: > 33 µM; IC50 [18]: 4.1 µM; IC50 [19]: 19 µM; inhibition at 33 µM (hERG (KCNH2)): 37%; Cp(f) (Oryctolagus cuniculus): 0.15 µM |
| 2.2 µM |  |  |  | 17 µM | 2.2 | < 5 µL/min/mg | Metabolite_Detected | c1ccc([C@H]([C@@H](c2ccccn2)N2CCCCC2)N2CCCCC2)nc1 | pKa [20]: 10.4; IC50 (Cytochrome P450 2D6): > 20 µM; IC50 [11]: > 33 µM |
| 7.3 µM | 37 mL/min/kg | 4.7% | 1.8 mL/min/kg |  |  |  |  | CCCN(CC)[C@@H](c1ccccn1)[C@H](c1cccc(C#N)c1)N(CCOC)C[C@@H](C)CO | IC50 [1]: 0.26 µM |
| 2.7 µM | 21 mL/min/kg | 11% | 2.5 mL/min/kg |  |  |  |  | CCCN(CCC)[C@H](c1ccccn1)[C@@H](c1ccccn1)N(CCOC)C[C@H](C)O | Cp(f) (Oryctolagus cuniculus): 0.22 µM |
| 1.4 µM |  |  |  |  | 4.6 | 412 µL/min/mg | Metabolite_Detected | c1ccc([C@H]([C@H](c2ccccn2)N2CCCCC2)N2CCCCC2)nc1 | pKa [20]: 8.7 |
| 2.1 µM | 16 mL/min/kg | 19% | 5.5 mL/min/kg |  |  |  |  | CCCN(CCC)[C@H](c1ccccn1)[C@@H](c1ccccn1)N(C[C@@H](C)O)C[C@@H](C)O | Cp(f) (Oryctolagus cuniculus): 0.29 µM |
| 0.22 µM |  |  |  | > 33 µM | 4.6 | 58 µL/min/mg | Metabolite_Detected | CCCN(CCC)[C@H](c1ccccn1)[C@@H](c1ccccn1)N(CCC)CCC | IC50 (Cytochrome P450 2D6): > 20 µM |
| 10 µM | 25 mL/min/kg | 11% | 2.7 mL/min/kg |  |  |  |  | CCCN(CC)[C@H](c1ccccn1)[C@@H](c1ccccn1)N(CCOC)C[C@H](C)CO |  |
| 5.6 µM | 25 mL/min/kg | 28% | 7.1 mL/min/kg |  |  |  |  | COCCN(C[C@H](C)O)[C@H](c1ccccn1)[C@@H](c1ccccn1)N1C2CCC1CC(OC)C2 (stereo not given in full) |  |
| 4.8 µM |  |  |  |  | 2.2 | < 5 µL/min/mg | Metabolite_Detected | c1ccc([C@@H]([C@H](c2ccccn2)N2CCCCC2)N2CCCCC2)nc1 | pKa [20]: 10.4 |

| Structure (SMILES) | IC50 [2] | clearance [3] | dose excreted [4] | CL renal [5] | IC50 [7] | chromatographic logD [8] | microsomal CLint [9] | Drug metabolism (Cytochrome P450 3A4) | other results |
| --- | --- | --- | --- | --- | --- | --- | --- | --- | --- |
| c1ccc([C@H]([C@@H](c2ccccc2)N2CCCCC2)N2CCCCC2)cc1 | 0.41 µM |  |  |  | 1.4 µM | 4 | 14 µL/min/mg | Metabolite_Detected | IC50 (Cytochrome P450 2D6): 0.13 µM; Stability [10]: Unstable; IC50 [11]: > 33 µM |
